Screens (PubChem BioAssay)
Sampled rows, rich in hits. Any-hit rate of the full collection: about 2.9%.
CHO-K1 Ca ag: nonselective activator or artifact in parental CHO-K1 cells; activation, % at 3 µM; Fluo-8 calcium fluorescence; scaled to maximal ATP response, vehicle zero; hit rate 0.48% among 360,000; AID 602248; in the data active = activation above about 15%;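 note: untransfected CHO-K1 host cells lacking M1 receptor as counterscreen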
M1 PAM parental: M1 PAM counterscreen hit in parental CHO-K1 cells; ATP EC20, Fluo-8 calcium fluorescence; 0% at ATP EC20, 100% at ATP max; activation, % at 3 µM; hit rate 0.02% among 360,000; AID 602247;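 active = activation above the run cutoff, the mean activation of all test compounds plus 3 SD, cut at about 40% in these data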;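 note: peak over basal fluorescence ratio in a 140 s read after ATP addition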
OX1R antag-1: blocks the human orexin 1 receptor; hit rate 1.8% among 330,000; AID 485270; O43613; inhibition, % at 6.6 µM; OX1R-expressing cells, FRET antagonist read-out; in the data active = inhibition mostly above about 38%, no sharp cut-off; inactive = mostly below about 40%
Target sequence (O43613 whole entry, looked up): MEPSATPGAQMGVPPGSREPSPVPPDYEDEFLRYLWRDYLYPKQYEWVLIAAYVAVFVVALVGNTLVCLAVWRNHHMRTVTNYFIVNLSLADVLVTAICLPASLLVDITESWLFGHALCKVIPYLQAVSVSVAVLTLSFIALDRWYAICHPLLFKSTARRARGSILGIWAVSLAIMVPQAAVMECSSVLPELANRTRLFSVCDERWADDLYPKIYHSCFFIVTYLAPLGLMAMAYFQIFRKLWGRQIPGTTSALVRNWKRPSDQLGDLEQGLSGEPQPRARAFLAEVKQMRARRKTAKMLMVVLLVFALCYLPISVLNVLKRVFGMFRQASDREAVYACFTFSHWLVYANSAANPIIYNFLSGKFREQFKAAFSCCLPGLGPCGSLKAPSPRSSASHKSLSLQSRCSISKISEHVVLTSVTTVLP
CHO parental Ca: counter-screen for OX1R antagonists: effect in parental CHO cells | AID 463079 | parental CHO-K1, ATP-induced calcium, Fluo-8 fluorescence | hit rate 0.63% among 330,000 | inhibition, % at 5.6 µM;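 active = inhibition above that plate's mean sample inhibition plus 3 SD, cut at about 26% in these data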
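Material: parental CHO cells / Compound: single nominal dose of 5.6 µM per compound / Signal: Fluo-8 fluorescence / Replicates: singlicate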
OX1R antag-2: antagonists of human orexin 1 receptor. O43613. CHO/OX1R cells, Fluo-8 calcium fluorescence, orexin A. inhibition, % at 5 µM. hit rate 0.43% among 330,000. AID 434989;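 active = inhibition above its plate's threshold, mean inhibition of all tested compounds on the plate plus 3 SD, cut at about 37% in these data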
CHO-K1 Ca antag: nonselective inhibitor or artifact in parental CHO-K1 cells | ATP-induced calcium, Fluo-8 fluorescence | inhibition, % at 3 µM | hit rate 0.6% among 360,000;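 active = inhibition above a per-plate cutoff, the plate's mean sample inhibition plus 3 SD, cut at about 24% in these data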
Hits are given with their value; . = inactive; / = no result given.

SMILES | CHO-K1 Ca ag | M1 PAM parental | OX1R antag-1 | CHO parental Ca | OX1R antag-2 | CHO-K1 Ca antag
CCC(C)c1ccc(NC(=O)c2cccs2)cc1 (stereo not drawn) | . | . | 40 | . | . | .
CN1CCN(S(=O)(=O)c2ccc(NC(=O)Nc3cccc(Cl)c3)cc2)CC1 | . | . | . | . | . | .
O=C(Nc1cc(-c2nc3ncccc3o2)ccc1Cl)c1cccs1 | . | . | 67.0 | . | . | .
COCc1cc(C)nc(SCC[N+](C)(C)CC(=O)c2ccccc2)c1C#N | . | . | . | . | . | .
O=[N+]([O-])c1cc(S(=O)(=O)C(F)(F)F)ccc1Sc1nc2ccccc2[nH]1 | . | . | . | . | . | .
CCOC(=O)c1[nH]c2ccc(OC)cc2c1NC(=O)NC(C)C | . | . | . | . | . | .
Cc1ccc(N/N=C(\C#N)C(=O)c2ccsc2)cc1 | . | . | . | . | . | .
COC(=O)c1ccc(NC(=O)Cn2nc(C(=O)Nc3ccc(C)cc3)ccc2=O)cc1 | . | . | . | . | . | .
Fc1ccc(NC(=S)N2CCCN(c3ccc(C(F)(F)F)cn3)CC2)c(F)c1 | . | . | . | . | 57 | 24
CCOc1cccc(-c2c(C(=O)N/N=C/c3cccs3)nnn2-c2nonc2N)c1 | 25 | . | . | . | . | .
O=C(NC1CC2CCCC(C1)N2C(=O)Nc1ccc(Cl)c(C(F)(F)F)c1)C1CC1 (stereo not drawn) | . | . | . | . | . | .
CCCCOc1ccc(CC(=O)NO)cc1 | . | . | . | 44 | . | .
O=C(NCCCN1CCOCC1)c1cnccn1 | . | . | . | . | . | .
COc1ccc(C(=O)/C=C/c2ccc(N(C)C)cc2)c(OC)c1 | 82.2 | . | 83.3 | 59.0 | 111.8 | 45.0
Cc1c(N2C(=O)/C(=C\c3ccc(N(C)C)cc3)N(C)C2=S)c(=O)n(-c2ccccc2)n1C | . | . | 64 | . | . | .
Cc1cccn2c(=O)c3cc(C(=O)NCC4CCCO4)c(=N)n(CCN4CCOCC4)c3nc12 (stereo not drawn) | . | . | 162 | . | . | .
Cn1c(=O)[nH]c(=O)c2c1nc(SCC(O)CCl)n2Cc1ccccc1 (stereo not drawn) | . | . | . | . | . | .
CN1/C(=C\C=C2/SC(=S)N(CC(=O)O)C2=O)C(C)(C)c2ccccc21 | 30.5 | . | . | 69.4 | 76.6 | .
CCOC(=O)C1=C(NC(=S)NC(=O)c2ccccc2)c2ccccc2CC1C(C)C (stereo not drawn) | . | . | . | . | . | .
O=S(=O)(NCCOc1ccccc1F)c1cccc(Br)c1 | . | . | . | . | . | .
Cc1ccc2nc(SCC(=O)c3ccc4c(c3)OCO4)[nH]c2c1 | . | . | . | . | . | .
Cc1ccc2n(n1)c(=O)c(Cc1ccccc1)c([O-])[n+]2-c1ccccc1 | . | . | 48 | . | . | .
CN(C)c1ccc(/C=N/N=C(N)N)cc1[N+](=O)[O-] | . | . | . | . | . | .
Cc1ccc(C)c(-n2c3nc(=O)n(C)c(=O)c-3cc3ccccc32)c1 | . | . | 63.0 | . | . | .
CN1CCN(c2ccc(CNC(=O)c3ccco3)cc2)CC1 | 18.0 | . | . | . | . | .
SMILES | CHO-K1 Ca ag | M1 PAM parental | OX1R antag-1 | CHO parental Ca | OX1R antag-2 | CHO-K1 Ca antag
CCN(C[C@H]1N[C@@](Cc2ccccc2)(C(=O)OC)[C@H]2C(=O)N(C)C(=O)[C@@H]12)C(=O)C1CCCCC1 | . | . | . | . | . | 26
O=C(NCCc1ccccc1)C(=O)NCC1CCCN1S(=O)(=O)c1ccccc1 (stereo not drawn) | . | . | 42 | . | . | .
CC(C)(C)OC(=O)N1CCC[C@H]1C(=O)NCc1ccc(Cl)cc1Cl | . | . | . | . | . | .
COc1cccc(N2C(=O)CC(Nc3ccc(N4CCOCC4)cc3)C2=O)c1 (stereo not drawn) | . | . | 39 | . | . | .
O=C(c1cccc([N+](=O)[O-])c1)c1ccc2c(c1)C(=O)NC2=O | . | . | 54.3 | . | . | .
CCC(C)Sc1ccc(-c2nc3ccc(C)cn3c2NCc2ccccc2)cc1OC (stereo not drawn) | . | . | . | . | 56 | .
COC(=O)c1cccc(NC(=O)Nc2ccc(Cl)cc2)c1 | . | . | . | 45.9 | . | .
Oc1ccc2ccccc2c1/C=N/n1cnnc1 | . | . | . | . | . | .
COc1ccc(C(=O)NCC(=O)OCC(=O)Nc2sccc2C#N)cc1OC | . | . | . | . | . | .
O=C1OCC/C1=C\NCCCN/C=C1\CCOC1=O | . | . | / | / | / | .
CCOC(=O)c1[nH]c2ccc(F)cc2c1NC(=O)Nc1ccccc1OC | 16.4 | . | . | . | . | .
Cc1ccc2cc(C)c3nnc(SCC(=O)c4cccs4)n3c2c1C | . | . | 45 | . | . | .
Cc1cc(C(=O)CSc2nc(N)cc(=O)[nH]2)c(C)n1-c1ccc(OC(F)F)cc1 | . | . | . | 38 | . | .
O=C(CNC(=O)c1cccs1)Nc1ccc(N2CCOCC2)cc1 | . | . | . | . | . | .
CC(=O)CCc1ccc(OCC(=O)Nc2cccc(S(=O)(=O)N(C)c3ccccc3)c2)cc1 | . | . | / | / | / | .
CCOc1cc(C(=S)N2CCCC2)ccc1OC | . | . | . | . | . | .
Cc1cccc(-n2c(C)nc3c(cnn3-c3ccc(F)cc3)c2=O)c1 | . | . | . | 35 | . | .
Cc1c(OCC(=O)NCCN2CCOCC2)ccc2c3c(c(=O)oc12)CCC3 | . | . | . | . | . | .
O=C(CS(=O)(=O)c1ccc(F)cc1)Nc1nnc(-c2ccccc2Cl)o1 | . | . | 45 | . | . | .
COc1ccc(N2CC(NC(=O)NCC(C)C)CC2=O)cc1 (stereo not drawn) | . | . | . | . | . | .
CCCCN(C(C)=O)c1c(CC)nc2ccc(C(=O)NCCCN(C)C)cn12 | . | . | / | / | / | .
CCc1nnc(N2C(=O)c3cccc4cccc(c34)C2=O)s1 | . | . | 71 | . | . | .
COc1ccc(C(C(=O)NCCC(C)C)N(CCO)C(=O)c2snc(C(N)=O)c2N)cc1 (stereo not drawn) | . | . | . | . | . | .
CC(C)CNC(=O)c1cc(=O)[nH]c2ccc(S(=O)(=O)Nc3ccc(F)cc3)cc12 | . | . | . | . | . | .
COc1ccc(CCNC(=O)c2ccc(OC)c(OC)c2)cc1OC | . | . | . | . | . | .
O=C(C1=C(O)C(=O)N(CCN2CCOCC2)C1c1ccc(F)cc1)c1cccs1 (stereo not drawn) | . | . | / | / | / | .
CSc1ccccc1NC(=O)c1ccccc1 | 16 | . | . | . | . | .
Cc1cc(C)cc(N(C(=O)Cc2cccs2)C(C(=O)NC2CCCC2)c2ccc(C)o2)c1 (stereo not drawn) | . | . | . | . | . | .
